Key:
S. pneumoniae UPPS [1] = molecular target: T1, S. pneumoniae UPPS (Streptococcus pneumoniae serotype 4, UniProt Q97SR4); assay: Photo-cross-linking with Photo-probe and mass spectrometry; type: binding; conditions: 30 μM UPPS, 30 μM Photo-probe, UV 350 nm 10 min
T1 sequence (Q97SR4 1-252): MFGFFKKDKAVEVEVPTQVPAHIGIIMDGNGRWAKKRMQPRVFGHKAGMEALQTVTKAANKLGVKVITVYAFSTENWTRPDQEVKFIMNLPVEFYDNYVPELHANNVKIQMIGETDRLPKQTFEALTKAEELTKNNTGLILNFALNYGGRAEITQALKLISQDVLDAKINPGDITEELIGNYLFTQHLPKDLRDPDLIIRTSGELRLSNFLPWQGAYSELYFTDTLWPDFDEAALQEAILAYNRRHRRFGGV

S. pneumoniae UPPS [2] = molecular target: T1, S. pneumoniae UPPS; assay: Biomol Green assay of UPPS activity; type: biochemical
Summary of the method: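 His-tagged S. pneumoniae UPPS expressed in E. coli BL21(DE3) and purified by Ni-NTA and size exclusion, then mixed 1:2 (w/v) with liposomes of total E. coli lipid extract. Released phosphate quantified with Biomol Green reagent.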

S. pneumoniae UPPS [3] = molecular target: T1, S. pneumoniae UPPS; assay: Protein fluorescence binding experiments; conditions: excitation 285 nm; 1 μM UPPS, 5 μM compound
Summary of the method: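 Intrinsic protein fluorescence: emission scanned 300−500 nm at excitation 285 nm. Buffer: 100 mM HEPES pH 7.3, 0.5 mM MgCl2, 50 mM KCl, 1.25% DMSO. Test compound (final 5 μM) preincubated 15 min with UPPS (final 1 μM) before adding FsPP (15 μM), IsPP (40 μM) or both. Spectra are averages of two scans.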

Row | Structure (SMILES) | binding to and modification of UPPS in the absence of substrate (S. pneumoniae UPPS [1]) | IC50 (S. pneumoniae UPPS [2]) [nM] | change of intrinsic fluorescence of S. pneumoniae UPPS upon addition of compound (S. pneumoniae UPPS [3])
1 | O=C(Nc1ccc(C(=O)c2ccccc2)cc1)C1=C(O)C(CCc2ccccc2)NC1=O (stereo not shown) [Photo-probe, N-(4-Benzoylphenyl)-4-hydroxy-2-oxo-5-phenethyl-2,5-dihydro-1H-pyrrole-3-carboxamide] | bound to and modified UPPS | 630 | –
2 | CC1(Cc2ccccc2)NC(=O)C(C(=O)Nc2ccc(C3CCCCC3)cc2)=C1O (stereo not shown) [compound 1, 5-benzyl-4-hydroxy-5-methyl-2-oxo-2,5-dihydro-1H-pyrrole-3-carboxylic acid (4-cyclohexylphenyl)amide] | – | 450 | increased
